Six compounds from article PMC11182071 (Journal of Enzyme Inhibition and Medicinal Chemistry, 2024) can be followed below.

One data set has as its system α-glucosidase. As to the kind of experiment: α-Glucosidase inhibition assay. The data set is classed as biochemical, yeast. As to conditions: for α-glucosidase inhibition (% at 50 μM): mean ± SD, n=3.
For another data set, the target named is T1, α-amylase (Sus scrofa, UniProt P00690).
T1 sequence (P00690 16-511): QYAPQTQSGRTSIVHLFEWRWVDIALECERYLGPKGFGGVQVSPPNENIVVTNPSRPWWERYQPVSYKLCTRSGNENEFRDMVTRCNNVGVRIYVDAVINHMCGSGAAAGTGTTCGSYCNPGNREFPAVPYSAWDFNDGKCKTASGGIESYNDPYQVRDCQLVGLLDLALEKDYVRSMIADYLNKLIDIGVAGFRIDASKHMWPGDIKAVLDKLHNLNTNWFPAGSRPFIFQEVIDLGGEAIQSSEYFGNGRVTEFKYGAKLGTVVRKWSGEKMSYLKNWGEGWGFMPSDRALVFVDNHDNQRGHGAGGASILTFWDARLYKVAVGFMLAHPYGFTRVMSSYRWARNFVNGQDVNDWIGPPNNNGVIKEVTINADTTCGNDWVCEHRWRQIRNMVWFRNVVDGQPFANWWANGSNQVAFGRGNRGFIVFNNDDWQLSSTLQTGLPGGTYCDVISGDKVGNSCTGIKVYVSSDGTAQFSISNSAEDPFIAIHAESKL
As to the kind of experiment: α-amylase inhibition assay. The data set is classed as biochemical, porcine. As to conditions: read-out: α-amylase inhibition (% at 250 μM).

Data set [1] has as its target T2, PTP1B (Homo sapiens, UniProt P18031).
T2 sequence (P18031 1-435): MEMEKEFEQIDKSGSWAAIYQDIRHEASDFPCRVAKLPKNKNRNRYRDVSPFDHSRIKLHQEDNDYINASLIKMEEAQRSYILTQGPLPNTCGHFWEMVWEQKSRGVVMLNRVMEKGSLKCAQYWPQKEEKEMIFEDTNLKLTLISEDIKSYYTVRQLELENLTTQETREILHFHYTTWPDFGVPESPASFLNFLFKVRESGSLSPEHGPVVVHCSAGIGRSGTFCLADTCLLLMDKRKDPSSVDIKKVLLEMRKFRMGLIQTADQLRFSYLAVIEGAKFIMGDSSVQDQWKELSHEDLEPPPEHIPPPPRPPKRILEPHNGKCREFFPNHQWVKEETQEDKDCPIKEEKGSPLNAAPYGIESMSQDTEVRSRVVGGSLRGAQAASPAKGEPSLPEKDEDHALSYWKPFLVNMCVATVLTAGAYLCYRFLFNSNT
Put plainly: Protein tyrosine phosphatase 1B inhibition assay. In kind it is biochemical. The following applies: for inhibition at 50 µM: read-out: PTP1B inhibition (% at 50 μM).

Data set [2] has as its system insulin-resistant HepG2 cells. Put plainly: In vitro glucose consumption assay in insulin-resistant HepG2 cells. The data set is classed as cell-based, human. The following applies: 24 h treatment; vs model group. A digest of the protocol:
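HepG2 seeded in 6-well plates at 1 × 10^5 cells/well for 24 h. Serum-starved 2 h, then made insulin-resistant with 1 × 10−6 mol/l insulin for 48 h at 37 °C, 5% CO2. Groups: control, model, low/middle/high dose of free or liposomal test compound (top 100 μg/mL), blank liposome. After 24 h treatment, medium glucose measured by glucose oxidase kit; consumption = blank-well minus sample-well glucose. Mean ± SD, n = 3.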

The target in data set [3] is T2, PTP1B. As to the kind of experiment: PTP1B inhibition kinetic assay. In kind it is biochemical. The essentials: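 PTP1B at 100 nM reacted with p-nitrophenyl phosphate at 1, 2, 5 and 10 mM and test compound at 0, 0.5, 1.0 and 5.0 μM. Absorbance read every 3 min. Velocity taken from the time–Δabs plot. Inhibition mode from Lineweaver-Burk double-reciprocal plots; Ki from Dixon plots. Triplicate.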

A further data set in a line: Solubility observations. The data set is classed as physicochemical. The following applies: medium not stated.

Regarding `C[C@H]1O[C@H](O[C@H]2[C@H](O)[C@@H](O)[C@@H](O[C@H]3[C@H](O)[C@@H](O)C(O)O[C@@H]3CO)O[C@@H]2CO)[C@H](O)[C@@H](O)[C@@H]1N[C@H]1C=C(CO)[C@@H](O)[C@H](O)[C@H]1O` (stereo partly drawn) [Acarbose, reference compound], the “α-glucosidase inhibition (% at 50 μM)” value in the data set with α-glucosidase was 96.51 ± 0.02%.
Consider `CC(C)=C1CC=C([C@H]2CC[C@]3(C)[C@@H]2CC[C@@H]2C4=C(CC[C@]23C)C(C)(C)[C@@H]2CC[C@H]4O2)C1=O` [Compound 4, gypensapogenin A], for which the inhibition at 250 µM at α-amylase worked out at 31.81 ± 0.02%. Further, in the data set on α-glucosidase, the “α-glucosidase inhibition (% at 50 μM)” value worked out at 25.80 ± 0.71%. Further, the inhibition at 50 µM at PTP1B [1] was 65.9 ± 1.69%.
As to `CC(C)=C1CC([C@H]2CC[C@]3(C)[C@@H]2CC[C@@H]2C4=C(CC[C@]23C)C(C)(C)[C@@H]2CC[C@H]4O2)=CC1=O` [Compound 5, gypensapogenin B], the “α-glucosidase inhibition (% at 50 μM)” value with α-glucosidase is recorded as 25.55 ± 1.75%. Further, the inhibition at 50 µM at PTP1B [1] is 67.1 ± 1.33%.
As to `CC(C)=C1CC=C([C@H]2CC[C@]3(C)[C@@H]2CC[C@@H]2[C@@]4(C)CC[C@H](O)C(C)(C)[C@@H]4CC[C@]23C)C1=O` [Compound 6, gypensapogenin C], the “α-glucosidase inhibition (% at 50 μM)” value in the data set with α-glucosidase is reported as 24.64 ± 0.65%. The inhibition at 50 µM at PTP1B [1] was 78.9 ± 0.87%.
Consider `CC(C)=C[C@H]1C=C([C@H]2CC[C@]3(C)[C@@H]2CC[C@@H]2[C@@]4(C)CC[C@H](O)C(C)(C)[C@@H]4CC[C@]23C)C(=O)O1` [Compound 7, gypensapogenin D], for which the “Glucose consumption in insulin-resistant HepG2 cells” value in data set [2] is recorded as “did not improve the reduction of glucose consumption”. The compound further came in with an inhibition constant (Ki) at PTP1B [3] of 4.29 µM. In addition, on PTP1B [3] (Lineweaver-Burk double reciprocal plot), the “Inhibition type against PTP1B (Lineweaver-Burk plot)” value is reported as “competitive inhibitors”. Besides, the inhibition at 250 µM on α-amylase was 11.6 ± 1.24%. Besides, the Solubility result in “Solubility observations” is recorded as “poorly solubility”. The “α-glucosidase inhibition (% at 50 μM)” value in the data set on α-glucosidase is listed as 61.94 ± 1.54%. Besides, at α-glucosidase (read-out: α-glucosidase IC50, mean ± SD of three replications), the IC50 came out at 27.15 ± 0.17 µM. Also, at PTP1B [1], the IC50 turned out to be 8.17 ± 0.63 µM and the inhibition at 50 µM amounted to 83.49 ± 0.62%.
Consider `[Na+].[Na+].[Na+].[O]=[V]([O-])([O-])[O-]` [Na3VO4, reference compound], for which the “PTP1B inhibition (% at 50 μM)” value on PTP1B [1] (50 μM, mean ± SD, n=3) was determined as 98.07 ± 0.51%.

For orientation: inhibition means the drop in the measured response relative to a control, in per cent. A word on the Ki: it is a measure of affinity in units of concentration, obtained from inhibition or displacement. Higher therefore signals a looser hold on the target. As a reminder, the IC50 is the concentration needed to halve the response being measured.
